Results as given in ChEMBL document CHEMBL1817572, “New, potent, selective, and short-acting peptidic V1a receptor agonists” (J Med Chem, 2011).
Numbered stars: 1 amine (or outer) side, 2 acyl side, 3 side chain; on linkers, the order of the positions; unused ones are H or OH. Bridge positions count the residues as written; N and C are the ends. Square brackets hold non-standard residues; d marks the D form. Peptide text beside a SMILES is read from it. * marks the point of attachment. Orn(iPr) = CC(C)NCCC[C@H](N)C(=O)O; X1 = CCNCCC[C@H](N[*:1])C(=O)[*:2]; NH(3-hydroxypropyl) = OCCCN*; Orn = NCCC[C@H](N)C(=O)O; Dab = NCC[C@H](N)C(=O)O

Columns and labels:
[1] = target: Vasopressin V1a/V2 (Homo sapiens) (UniProt P30518+P37288); test: Selectivity ratio of EC50 for human vasopressin V2 receptor to EC50 for human vasopressin V1a receptor
Vasopressin V1a/V2 (Homo sapiens), sequence (P30518 whole entry, looked up): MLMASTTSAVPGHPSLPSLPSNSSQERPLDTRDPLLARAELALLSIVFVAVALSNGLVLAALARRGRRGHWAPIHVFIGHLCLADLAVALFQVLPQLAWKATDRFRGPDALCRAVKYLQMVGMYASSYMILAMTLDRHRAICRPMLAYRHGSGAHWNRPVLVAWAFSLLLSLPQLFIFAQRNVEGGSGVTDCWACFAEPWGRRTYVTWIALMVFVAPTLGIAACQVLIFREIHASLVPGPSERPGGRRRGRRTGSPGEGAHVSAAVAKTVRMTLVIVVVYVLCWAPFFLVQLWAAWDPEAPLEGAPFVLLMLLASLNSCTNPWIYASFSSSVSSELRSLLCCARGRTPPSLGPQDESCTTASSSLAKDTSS
Vasopressin V1a/V2 (Homo sapiens), sequence (P37288 whole entry, looked up): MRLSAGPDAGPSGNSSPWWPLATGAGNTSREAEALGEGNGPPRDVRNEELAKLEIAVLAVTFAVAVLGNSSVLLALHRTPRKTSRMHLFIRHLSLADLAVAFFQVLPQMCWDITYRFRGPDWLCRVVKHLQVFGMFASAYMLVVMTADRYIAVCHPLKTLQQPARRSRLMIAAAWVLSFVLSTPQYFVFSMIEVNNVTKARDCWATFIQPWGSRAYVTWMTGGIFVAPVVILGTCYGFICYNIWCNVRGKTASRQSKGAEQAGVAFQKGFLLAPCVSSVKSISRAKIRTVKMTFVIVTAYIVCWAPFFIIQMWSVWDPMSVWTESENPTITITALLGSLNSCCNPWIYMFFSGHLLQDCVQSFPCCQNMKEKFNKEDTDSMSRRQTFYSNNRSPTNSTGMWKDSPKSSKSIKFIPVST

Vasopressin V1a receptor [2] = target: T1, Vasopressin V1a receptor (Homo sapiens, UniProt P37288); test: Agonist activity at recombinant human vasopressin V1a receptor expressed in HEK293 cells by luciferase reporter gene assay; assay type: functional, cell-based; details: read-out: EC50
Target sequence in this assay (P37288 whole entry): as the sequence (P37288 whole entry, looked up) above

Vasopressin V1b receptor = target: T2, Vasopressin V1b receptor (Homo sapiens, UniProt P47901); test: Agonist activity at recombinant human vasopressin V1b receptor expressed in Flp-In-293 cells by luciferase reporter gene assay; assay type: functional, cell-based; details: read-out: EC50
T2 sequence (P47901 whole entry): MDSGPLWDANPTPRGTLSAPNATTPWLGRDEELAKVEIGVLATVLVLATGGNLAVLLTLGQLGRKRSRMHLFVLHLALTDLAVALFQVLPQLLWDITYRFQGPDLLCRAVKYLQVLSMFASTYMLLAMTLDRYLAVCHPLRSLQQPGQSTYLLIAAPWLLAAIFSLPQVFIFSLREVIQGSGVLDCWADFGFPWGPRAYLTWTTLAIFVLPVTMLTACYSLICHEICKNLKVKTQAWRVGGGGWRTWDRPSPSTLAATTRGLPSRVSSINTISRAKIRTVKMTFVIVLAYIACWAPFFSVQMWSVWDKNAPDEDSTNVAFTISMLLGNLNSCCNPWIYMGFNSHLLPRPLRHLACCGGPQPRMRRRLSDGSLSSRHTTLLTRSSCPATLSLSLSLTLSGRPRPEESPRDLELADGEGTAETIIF
Method in brief: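 Reporter gene assays in HEK293 cells transiently cotransfected with V1a (human or rat) or human V2 receptor vector plus NFAT-luciferase (V1a) or CRE-luciferase (V2) reporter; V1b in Flp-In-293 stably expressing receptor, OT in CHO-K1 stably expressing receptor, both transiently transfected with NFAT-luciferase. Two days post-transfection, peptides added for 5 h at 37 °C, lysis with luciferin, luminescence read.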

Vasopressin V2 receptor [3] = target: T3, Vasopressin V2 receptor (Homo sapiens, UniProt P30518); test: Agonist activity at recombinant human vasopressin V2 receptor expressed in HEK293 cells by luciferase reporter gene assay; assay type: functional, cell-based
T3 sequence (P30518 whole entry): as the sequence (P30518 whole entry, looked up) above

Oxytocin receptor = target: T4, Oxytocin receptor (Homo sapiens, UniProt P30559); test: Agonist activity at human OT receptor expressed in CHO-K1 cells by luciferase reporter gene assay; assay type: functional, cell-based
T4 sequence (P30559 whole entry): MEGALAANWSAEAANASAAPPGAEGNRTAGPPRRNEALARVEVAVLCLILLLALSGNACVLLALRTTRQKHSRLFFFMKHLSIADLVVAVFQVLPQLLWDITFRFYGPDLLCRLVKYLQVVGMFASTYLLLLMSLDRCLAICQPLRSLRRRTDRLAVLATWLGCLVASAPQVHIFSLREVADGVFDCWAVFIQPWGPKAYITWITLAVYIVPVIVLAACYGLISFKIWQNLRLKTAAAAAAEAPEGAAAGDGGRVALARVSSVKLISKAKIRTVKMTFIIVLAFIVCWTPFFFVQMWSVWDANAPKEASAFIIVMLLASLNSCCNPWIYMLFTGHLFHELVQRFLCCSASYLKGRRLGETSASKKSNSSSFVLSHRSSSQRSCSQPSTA

Homo sapiens [4] = organism: Homo sapiens; test: Selectivity ratio of EC50 for human vasopressin V1b receptor to EC50 for human vasopressin V1a receptor
Homo sapiens [5] = organism: Homo sapiens; test: Selectivity ratio of EC50 for human oxytocin receptor to EC50 for human vasopressin V1a receptor
Vasopressin V1a receptor [6] = target: Vasopressin V1a receptor (Rattus norvegicus, UniProt P30560); test: Agonist activity at recombinant rat vasopressin V1a receptor expressed in HEK293 cells by luciferase reporter gene assay; assay type: functional, cell-based; details: read-out: EC50
Vasopressin V1a receptor (Rattus norvegicus, UniProt P30560), sequence (P30560 whole entry): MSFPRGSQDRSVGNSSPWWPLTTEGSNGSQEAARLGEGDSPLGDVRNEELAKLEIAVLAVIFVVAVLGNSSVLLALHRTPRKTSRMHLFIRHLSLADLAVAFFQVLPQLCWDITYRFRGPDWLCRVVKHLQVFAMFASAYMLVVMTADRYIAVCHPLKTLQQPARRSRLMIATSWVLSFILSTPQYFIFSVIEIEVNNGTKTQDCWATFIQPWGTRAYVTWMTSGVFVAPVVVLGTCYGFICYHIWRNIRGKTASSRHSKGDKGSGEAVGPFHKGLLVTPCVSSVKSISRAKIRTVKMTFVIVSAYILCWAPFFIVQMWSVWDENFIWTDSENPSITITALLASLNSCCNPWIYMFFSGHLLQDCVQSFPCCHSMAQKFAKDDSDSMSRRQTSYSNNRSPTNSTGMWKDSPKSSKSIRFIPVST

Rattus norvegicus [7] = test: Vasoconstriction in Wistar rat assessed as assessed as decay in vasopressive duration of action at 2 nmol/kg, iv bolus measured over 10 sec interval; assay type: functional
Method in brief: (§1)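 Fasted male Wistar rats (206–340 g) under isoflurane, then thiobutabarbital 150 mg/kg ip, ventilated, 37–38 °C, with carotid pressure and jugular dosing. Dibenamine 1.8 mg/rat iv pretreatment. Sequence: iv boluses (0.5 mL/kg) of heparinized vehicle, then two reference doses of 0.1 nmol/kg, then two test doses; one matches the reference diastolic pressure rise. Relative duration = reference decay rate / test decay rate; mean ± SEM.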

Rattus norvegicus [8] = test: Vasoconstriction in Wistar rat assessed as decay in vasopressive duration of action at 1 nmol/kg, iv bolus measured over 10 sec interval; assay type: functional; method in brief: as §1
Rattus norvegicus [9] = test: Vasoconstriction in Wistar rat assessed as assessed as decay in vasopressive duration of action at 6 nmol/kg, iv bolus measured over 10 sec interval; assay type: functional; method in brief: as §1
Rattus norvegicus [10] = test: Vasoconstriction in Wistar rat assessed as assessed as decay in vasopressive duration of action at 0.2 nmol/kg, iv bolus measured over 10 sec interval; assay type: functional
Vasopressin V1a receptor [11] = target: T1, Vasopressin V1a receptor; test: Partial agonist activity at recombinant human vasopressin V1a receptor expressed in HEK293 cells by luciferase reporter gene assay; assay type: functional, cell-based
Method in brief: (§2)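 Same luciferase reporter systems (OT in stable CHO-K1, V1b in stable Flp-In-293, each with transient NFAT-luciferase; V1a in HEK293 with NFAT-luciferase, V2 in HEK293 with CRE-luciferase). Peptides added for 5 h at 37 °C two days post-transfection, luminescence read. Partial agonism means efficacy <70%.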
Target sequence in this assay (P37288 whole entry, looked up): as the sequence (P37288 whole entry, looked up) above

Vasopressin V2 receptor [12] = target: T3, Vasopressin V2 receptor; test: Partial agonist activity at recombinant human vasopressin V2 receptor expressed in HEK293 cells by luciferase reporter gene assay; assay type: functional, cell-based; method in brief: as §2
[13] = target: T5, Vasopressin V1b receptor (Homo sapiens) (UniProt P47901); test: Partial agonist activity at recombinant human vasopressin V1b receptor expressed in Flp-In-293 cells by luciferase reporter gene assay; assay type: functional, cell-based; method in brief: as §2
T5 sequence (whole entry): T2 sequence (P47901 whole entry)

| SMILES | Ratio EC50 [1] | EC50 (Vasopressin V1a receptor [2]) [nM] | EC50 (Vasopressin V1b receptor) [nM] | EC50 (Vasopressin V2 receptor [3]; hek293, read-out: EC50) [µM] | EC50 (Vasopressin V2 receptor [3]; read-out: pEC50 (converted)) [µM] | EC50 (Oxytocin receptor; cho-k1, read-out: EC50) [µM] | EC50 (Oxytocin receptor; read-out: pEC50 (converted)) [µM] | Ratio EC50 (Homo sapiens [4]) | Ratio EC50 (Homo sapiens [5]) | EC50 (Vasopressin V1a receptor [6]) [nM] | Time (Rattus norvegicus [7]) [unitless ratio] | Time (Rattus norvegicus [8]) [unitless ratio] | Time (Rattus norvegicus [9]) [unitless ratio] | EC50 (Vasopressin V2 receptor [3]; read-out: EC50) [µM] | EC50 (Oxytocin receptor; read-out: EC50) [µM] | Time (Rattus norvegicus [10]) [min] | Efficacy (Vasopressin V1a receptor [11]) [%] | Efficacy (Vasopressin V2 receptor [12]) [%] | Efficacy [13] [%] |
| --- | --- | --- | --- | --- | --- | --- | --- | --- | --- | --- | --- | --- | --- | --- | --- | --- | --- | --- | --- |
| CC[C@H](C)[C@@H]1NC(=O)[C@H](Cc2ccccc2)NC(=O)[C@@H](N)CSSC[C@@H](C(=O)N2CCC[C@H]2C(=O)N[C@@H](CCCN)C(=O)NCC(N)=O)NC(=O)[C@H](CC(N)=O)NC(=O)[C@H](CC(=O)NCCCO)NC1=O (H-CFID(NH(3-hydroxypropyl))NCP[Orn]G-NH2; disulfide 1-6) | > 4700 | 2.1 | 19 | > 10 | > 10 | > 10 | > 10 | 9 | > 4700 | 2.7 | 1.7 | – | – | – | – | – | – | – | – |
| CC[C@H](C)[C@@H]1NC(=O)[C@H](Cc2ccccc2)NC(=O)[C@@H](N)CSSC[C@@H](C(=O)N2CCC[C@H]2C(=O)N[C@@H](CCCN)C(=O)NCC(N)=O)NC(=O)[C@H](CC(N)=O)NC(=O)[C@H](CC(=O)N(C)C)NC1=O (H-CFID(NMe2)NCP[Orn]G-NH2; disulfide 1-6) | > 5800 | 1.7 | 62 | > 10 | > 10 | > 10 | > 10 | 36 | > 5800 | 1 | – | 1.6 | – | – | – | – | – | – | – |
| CC[C@H](C)[C@@H]1NC(=O)[C@H](Cc2ccccc2)NC(=O)[C@@H](N)CSSC[C@@H](C(=O)N2CCC[C@H]2C(=O)N[C@@H](CCCNC(C)C)C(=O)NCC(N)=O)NC(=O)[C@H](CC(N)=O)NC(=O)[C@H](CCC(N)=O)NC1=O (H-CFIQNCP[Orn(iPr)]G-NH2; disulfide 1-6) | 760 | 0.38 | 44 | – | – | – | – | 110 | 86 | 0.13 | – | – | – | 0.29 | 0.033 | 2.3 | < 70 | < 70 | – |
| CCNCCC[C@H](NC(=O)[C@@H]1CCCN1C(=O)[C@@H]1CSSC[C@H](N)C(=O)N[C@@H](Cc2ccccc2)C(=O)N[C@@H]([C@@H](C)CC)C(=O)N[C@@H](CCC(N)=O)C(=O)N[C@@H](CC(N)=O)C(=O)N1)C(=O)NCC(N)=O (H-CFIQNCP[X1]G-NH2; disulfide 1-6) | 450 | 0.57 | 32 | – | – | – | – | 56 | 56 | 0.16 | – | – | – | 0.26 | 0.032 | 2.1 | – | < 70 | < 70 |

Second part, led by results:

| Ratio EC50 [1] | EC50 (Vasopressin V1a receptor [2]) [nM] | EC50 (Vasopressin V1b receptor) [nM] | EC50 (Vasopressin V2 receptor [3]; hek293, read-out: EC50) [µM] | EC50 (Vasopressin V2 receptor [3]; read-out: pEC50 (converted)) [µM] | EC50 (Oxytocin receptor; cho-k1, read-out: EC50) [µM] | EC50 (Oxytocin receptor; read-out: pEC50 (converted)) [µM] | Ratio EC50 (Homo sapiens [4]) | Ratio EC50 (Homo sapiens [5]) | EC50 (Vasopressin V1a receptor [6]) [nM] | SMILES | Time (Rattus norvegicus [7]) [unitless ratio] | Time (Rattus norvegicus [8]) [unitless ratio] | Time (Rattus norvegicus [9]) [unitless ratio] | EC50 (Vasopressin V2 receptor [3]; read-out: EC50) [µM] | EC50 (Oxytocin receptor; read-out: EC50) [µM] | Time (Rattus norvegicus [10]) [min] | Efficacy (Vasopressin V1a receptor [11]) [%] | Efficacy (Vasopressin V2 receptor [12]) [%] | Efficacy [13] [%] |
| --- | --- | --- | --- | --- | --- | --- | --- | --- | --- | --- | --- | --- | --- | --- | --- | --- | --- | --- | --- |
| > 3400 | 2.9 | 37 | > 10 | > 10 | > 10 | > 10 | 12 | > 3400 | 2 | CC[C@H](C)[C@@H]1NC(=O)[C@H](Cc2ccccc2)NC(=O)[C@@H](N)CSSC[C@@H](C(=O)N2CCC[C@H]2C(=O)N[C@@H](CCN)C(=O)NCC(N)=O)NC(=O)[C@H](CC(N)=O)NC(=O)[C@H](CC(N)=O)NC1=O (H-CFINNCP[Dab]G-NH2; disulfide 1-6) | – | – | 2 | – | – | – | – | – | – |
| > 10000 | 0.99 | 120 | > 10 | > 10 | > 10 | > 10 | 120 | > 10000 | 8 | CCNCCC[C@H](NC(=O)[C@@H]1CCCN1C(=O)[C@@H]1CSSC[C@H](N)C(=O)N[C@@H](Cc2ccccc2)C(=O)N[C@@H]([C@@H](C)CC)C(=O)N[C@@H](CC(N)=O)C(=O)N[C@@H](CC(N)=O)C(=O)N1)C(=O)NCC(N)=O (H-CFINNCP[X1]G-NH2; disulfide 1-6) | – | – | 2.4 | – | – | – | – | – | – |
